E-sel inducer – induces E-selectin expression in human endothelial cells; P16581; HUVEC E-selectin immunofluorescence imaging; normalized: neutral wells 0, TNF-alpha wells 100; activation, % at 7.58 µM; hit rate 0.37% among 260,000; AID 686992;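 active = mean E-selectin-positive cell signal at least 10% of the positive control, reached in at least 60% of replicates, without over 20% cell loss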
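Assay system: HUVEC, human umbilical vein endothelial cells / Amount: 3,000 HUVEC/well / Controls: TNF-alpha positive control, DMSO neutral control / Compound dosing: single concentration / Medium: EGM-2 over gelatin coat / Evaluation: percent E-selectin-positive cells / Signal: immunofluorescence imaging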
ERAP1 inh – blocks human ERAP1 aminopeptidase activity | Q9NZ08 | hit rate 0.15% among 340,000 | AID 652197 | recombinant ERAP1, Leu-AMC fluorescence, 60 min | inhibition, % at 10.7 µM;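 active = mean replicate inhibition of at least 30%, or all replicates individually reaching that 30% level; inactive = mean below 30% and not every replicate reaching it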;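 note: 0% = neutral control wells and 100% = L-leucinethiol positive control wells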
SIRT5 block – blocks human SIRT5 desuccinylation of peptide | AID 652115 | Q9NXA8 | hit rate 1.1% among 330,000 | Purified SirT5, succinyl-peptide AMC, trypsin-coupled fluorescence | inhibition, % at 15 µM; in the data active = inhibition above about 15%
Target sequence (Q9NXA8 whole entry, looked up): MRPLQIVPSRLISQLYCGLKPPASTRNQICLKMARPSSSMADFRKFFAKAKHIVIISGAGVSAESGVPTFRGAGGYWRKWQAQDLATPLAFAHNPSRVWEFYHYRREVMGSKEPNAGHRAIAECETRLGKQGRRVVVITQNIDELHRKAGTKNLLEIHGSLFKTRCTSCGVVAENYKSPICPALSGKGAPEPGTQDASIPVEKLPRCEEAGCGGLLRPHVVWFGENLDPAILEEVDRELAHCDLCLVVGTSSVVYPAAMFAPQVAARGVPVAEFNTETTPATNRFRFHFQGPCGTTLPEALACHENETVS
rRNA inh HTS – inhibits bacterial ribosomal RNA function over humanized ribosomes | E. coli WT GFP vs humanized-ribosome RFP mutants, fluorescence, 24 h; stronger effect = lower value; DMSO median 0, no signal -100 | GFP signal change (wild-type ribosome), % (no concentration beside the values) | hit rate 1.6% among 350,000;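 active = significant combined selectivity score with lowered wild-type GFP, culture density cut under 30%, mutant RFP and density less affected; inactive = any of these conditions unmet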
S100A4 inh HTS – S100A4-myosin IIA interaction inhibition; inhibition, % at 10.7 µM; hit rate 0.14% among 360,000; S100A4/TAMRA-MyoIIA peptide fluorescence polarization; P26447;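 active = mean inhibition of at least 70% across replicates, with every replicate also reaching that level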
Target sequence (P26447 whole entry, looked up): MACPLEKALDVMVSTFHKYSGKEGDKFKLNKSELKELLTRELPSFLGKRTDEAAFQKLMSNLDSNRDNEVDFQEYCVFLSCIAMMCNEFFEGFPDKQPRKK
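Compound dosing: one dose per compound; test system: human S100A4 monomer with TAMRA-labelled myosin IIA peptide; probe or stimulus: TAMRA-labelled myosin IIA heavy-chain peptide probe, 5 nM; medium: HEPES buffer with Ca2+, pH 7.2; schedule: 5 min incubation before reading; benchmarks: neutral control DMSO, positive control TFP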
AF4-AF9 inh – blocks AF4 peptide binding to human AF9. hit rate 0.47% among 350,000. AlphaScreen, biotin-AF4 peptide binding to FLAG-AF9. P42568. inhibition, % at 10 µM;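 active = every replicate reaching a set inhibition limit, whatever the replicate mean, cut at about 25% in these data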;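 note: 0% = plate neutral control median and 100% = total signal loss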
An asterisk follows results filed as active. A selection: hits, their analogues and other compounds. The true share with any hit is near 3.4%.

Results for COC(=O)C1CSC(C)(C)C(=O)N1 (centres undefined) ?
ERAP1 inh: -4; SIRT5 block: -4; rRNA inh HTS: 14; S100A4 inh HTS: -9; AF4-AF9 inh: -3

Results for O=C(Nc1cc([N+](=O)[O-])ccc1N1CCCC1)c1ccccc1 ?
ERAP1 inh: 6; SIRT5 block: 15; rRNA inh HTS: -26*; S100A4 inh HTS: -8; AF4-AF9 inh: 1

What do the screens show for `C[C@H]1CN([C@@H](C)CO)S(=O)(=O)c2ccc(-c3cccc(F)c3)cc2O[C@H]1CN(C)S(=O)(=O)c1ccc(F)cc1`?
E-sel inducer: 0; ERAP1 inh: 0; SIRT5 block: 20*; rRNA inh HTS: 0; S100A4 inh HTS: -2; AF4-AF9 inh: 0

How did COc1ccc(CC(=O)Nc2ccc(C(=O)NCC(C)C)cc2)cc1 do in these assays?
ERAP1 inh: -4; SIRT5 block: 18*; rRNA inh HTS: 10; S100A4 inh HTS: 22

How did COc1cc(CN2CCN(C(=O)c3cccc4ccccc34)CC2)cc(OC)c1OC do in these assays?
ERAP1 inh: 1; SIRT5 block: -7; rRNA inh HTS: 9; S100A4 inh HTS: -7; AF4-AF9 inh: 1

What do the screens show for `CCCn1c(=O)c2ccccc2n2c(SCCNCCO)nnc12`?
E-sel inducer: 0; ERAP1 inh: 4; SIRT5 block: 2; rRNA inh HTS: 7; S100A4 inh HTS: -1; AF4-AF9 inh: 27*

How did COc1ccc(NC(C)(C)c2nnnn2-c2c(C)cccc2C)cc1 do in these assays?
ERAP1 inh: 10; SIRT5 block: -1; rRNA inh HTS: -25*; S100A4 inh HTS: 4; AF4-AF9 inh: 5

What do the screens show for `O=C(C1CCCC1)N1CC[C@@H]2[C@H](CO)Nc3ccc(C4=CCCCC4)cc3[C@@H]21`?
E-sel inducer: 50*; ERAP1 inh: -3; SIRT5 block: -8; rRNA inh HTS: -32; S100A4 inh HTS: 0; AF4-AF9 inh: 34*

Results for CC1Cc2ccccc2N1C(=O)COC(=O)c1ccc(O)cc1 (centres undefined) ?
E-sel inducer: 0; ERAP1 inh: 4; SIRT5 block: -1; rRNA inh HTS: -5; S100A4 inh HTS: 2; AF4-AF9 inh: -32

How did CC=Cc1ccc2n(c1=O)C[C@@H]1[C@@H](CO)[C@H](C(=O)N3CCC(Cc4ccccc4)CC3)N(C)[C@H]21 (mixture of isomers) do in these assays?
E-sel inducer: 0; ERAP1 inh: 0; SIRT5 block: -4; rRNA inh HTS: -9; S100A4 inh HTS: -28; AF4-AF9 inh: 4

How did O=C([C@@H]1[C@@H](CO)[C@@H]2Cn3c(ccc(-c4cccnc4)c3=O)[C@H]1N2Cc1ccncc1)N1CCOCC1 do in these assays?
E-sel inducer: 0; ERAP1 inh: 0; SIRT5 block: -27; rRNA inh HTS: 2; S100A4 inh HTS: -3; AF4-AF9 inh: -4

Results for Cc1ccc(S(=O)(=O)N(C)C[C@H]2Oc3c(NC(=O)Nc4ccc(F)cc4)cccc3C(=O)N([C@H](C)CO)C[C@H]2C)cc1 ?
E-sel inducer: 2; ERAP1 inh: 0; SIRT5 block: 7; rRNA inh HTS: -5; S100A4 inh HTS: 6; AF4-AF9 inh: 2

How did COc1ccc2c3c(n(C)c2c1)[C@H](CO)N(C(C)=O)CC31CCN(C(=O)Nc2ccc(F)cc2)CC1 do in these assays?
rRNA inh HTS: -9

Results for CNC(=O)C[C@@H]1CC[C@H]2[C@H](COc3ccc(NC(=O)NC(C)C)cc3C(=O)N2C)O1 ?
E-sel inducer: 1; rRNA inh HTS: 1

Screening results deposited in PubChem BioAssay by Broad Institute.
